# Experimental data from ChEMBL document CHEMBL1127374, “Synthesis and antiviral (HIV-1, HBV) activities of 5-halo-6-methoxy(or azido)-5,6-dihydro-3'-fluoro-3'-deoxythymidine diastereomers. Potential prodrugs to 3'-fluoro-3'-deoxythymidine” (J Med Chem, 1994).
# pEC50, pIC50: −log10 of the molar value.
# Experiments:
# [1] = (§1) Compound was tested in vitro against extracellular DNA hepatitis B virus of human liver cells; assay type: functional
# Method in brief: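 2.2.15 cells (chronically HBV-producing human liver line) grown to confluence, then dosed daily for 9 continuous days with medium changed daily. Extracellular virion HBV DNA in medium sampled at days 0, 3, 6 and 9 and quantified; intracellular HBV genomic forms analysed from cells lysed 24 h after day 9.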
# [2] = as §1; assay type: functional; remark: listed apart in the source
# Method in brief: (§2)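 HBV-producing human liver 2.2.15 cells grown to confluence, then dosed daily for 9 continuous days with daily medium change. Medium collected at days 0, 3, 6 and 9 for extracellular virion HBV DNA. Cells lysed 24 h after day 9 for intracellular HBV genomic forms (replication). EC50 and EC90 derived from HBV DNA levels.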
# [3] = Selectivity index is the ratio of CC50 to that of EC50 (anti-hepatitis B virus activity in extracellular DNA); assay type: functional
# Method in brief: (§3)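 Selectivity index calculated as CC50 (neutral red uptake, 2.2.15 cells, 9-day daily dosing) divided by EC50 from HBV DNA (extracellular virion DNA in line 3, intracellular DNA in line 4).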
# [4] = Selectivity index is the ratio of CC50 to that of EC50 (anti-hepatitis B virus activity in intracellular DNA); assay type: functional; method in brief: as §3
# [5] = Tested for in vitro cytotoxic concentration against hepatitis B irus replication in chronically HBV-producing human liver cells; assay type: functional
# Method in brief: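 Confluent 2.2.15 cells dosed daily for 9 days as in the anti-HBV assay. Four concentrations in 3–10-fold steps, triplicate cultures, untreated controls on each plate, cell-free wells to correct for light scattering. Neutral red uptake read at 510 nm 24 h after day 9, relative to untreated cells. CC50 taken as the 50% cytotoxic concentration.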
# [6] = (§4) Compound was tested in vitro against intracellular DNA hepatitis B virus of human liver cells; assay type: functional, cell-based; method in brief: as §2
# [7] = as §4; assay type: functional; method in brief: as §2
# [8] = Selectivity index is the ratio of IC50 value to that of EC50 value; assay type: functional
# Method in brief: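 CEM T4 lymphocytes infected with small amounts of HIV-1, with a full replication cycle needed for cell killing. EC50 is the concentration giving 50% survival of infected cells relative to uninfected untreated controls. IC50 is the concentration giving 50% survival of uninfected untreated CEM cells. SI = IC50/EC50. An AZT-treated control was run alongside.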
# [9] = test system: CCRF-CEM; assay: Tested for in vitro drug concentration which results in 50% survival of uninfected untreated control CEM cells; assay type: functional, cell-based; conditions: Homo sapiens
# Method in brief: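 Uninfected CEM T4 lymphocytes exposed to the test compound alongside the anti-HIV protection assay, with an AZT control run concurrently. IC50 is the concentration giving 50% survival relative to uninfected untreated control cells.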
# [10] = test system: CCRF-CEM; assay: Tested for in vitro drug concentration which produces 50% survival of HIV-1 infected CEM cells relative to uninfected untreated controls; assay type: functional, cell-based; conditions: Homo sapiens
# Method in brief: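 CEM T4 lymphocytes infected with small amounts of HIV-1, so that a complete replication cycle is needed for cell killing. Protection from cytolysis measured. EC50 is the concentration giving 50% survival of infected cells relative to uninfected untreated controls. AZT-treated positive control run at the same time under identical conditions.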
# [11] = Tested for in vitro percent of 3'-fluoro-3'-deoxythymidine(FLT) formed upon incubation with glutathione; assay type: ADME
# Method in brief: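 Test compound incubated with reduced glutathione at a 1:2 molar ratio in phosphate buffer, pH 7.4, 37 °C, 30 min. UV detection at 230 nm for the 5,6-dihydro compound and 265 nm for FLT.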
# [12] = test system: MT4; assay: Tested for in vitro cytopathic effect of HIV for MT-4 cells; assay type: functional, cell-based; conditions: Homo sapiens
SMILES,pEC50 [1],EC90 [2],Selectivity index [3],Selectivity index [4],CC50 [5],pEC50 [6],EC90 [7],Selectivity index [8],pIC50 [9],pEC50 [10],FLT [11],pEC50 [12]
Nc1ccn([C@H]2CC[C@@H](CO)O2)c(=O)n1 [ZALCITABINE],5.89,8.1 µM,27,18,219 µM,5.68,12 µM,,,,,
CO[C@@H]1N(C2CC(F)C(CO)O2)C(=O)NC(=O)[C@@]1(C)I (some centres undefined),,,,,,,,3250,4.91,8.43,90%,
CO[C@@H]1N(C2CC(F)C(CO)O2)C(=O)NC(=O)[C@@]1(C)Br (some centres undefined),4.68,67 µM,16,8.8,1040 µM,4.59,118 µM,2990,5.01,8.49,10%,
Cc1cn([C@H]2C[C@H](N=[N+]=[N-])[C@@H](CO)O2)c(=O)[nH]c1=O [ZIDOVUDINE],,,,,,,,167000,3.30,8.52,,8.40
CC1(Br)C(=O)NC(=O)N([C@H]2C[C@H](F)[C@@H](CO)O2)C1N=[N+]=[N-] (mixture of isomers),,42 µM,4.2,3.1,176 µM,4.89,57 µM,7140,4.00,7.84,95%,
CO[C@H]1N(C2CC(F)C(CO)O2)C(=O)NC(=O)[C@]1(C)I (some centres undefined),,,,,,,,1,4.24,4.30,50%,
CO[C@H]1N(C2CC(F)C(CO)O2)C(=O)NC(=O)[C@]1(C)Br (some centres undefined),5.22,36 µM,21,18,765 µM,4.89,42 µM,328,5.76,8.28,10%,
CO[C@H]1N(C2CC(F)C(CO)O2)C(=O)NC(=O)[C@@]1(C)Cl (some centres undefined),,,,,,,,> 21,< 3.10,4.42,0%,
CO[C@H]1N(C2CC(F)C(CO)O2)C(=O)NC(=O)[C@]1(C)Cl (some centres undefined),,,,,,,,> 144,< 3.10,5.26,0%,
